# hERG rescue – compounds protecting human hERG from proarrhythmic drug block; hit rate 0.51% among 310,000; activation (rescue from dofetilide block), less the hit threshold, % at 10 µM; Q12809; CHO-hERG, FluxOR thallium flux, dofetilide IC70 present;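 active means activation above the mean of controls blocked by dofetilide plus 5 SD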;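 further: thallium influx through hERG after potassium depolarization seen as dye fluorescence rise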
# Target sequence (Q12809 whole entry, looked up): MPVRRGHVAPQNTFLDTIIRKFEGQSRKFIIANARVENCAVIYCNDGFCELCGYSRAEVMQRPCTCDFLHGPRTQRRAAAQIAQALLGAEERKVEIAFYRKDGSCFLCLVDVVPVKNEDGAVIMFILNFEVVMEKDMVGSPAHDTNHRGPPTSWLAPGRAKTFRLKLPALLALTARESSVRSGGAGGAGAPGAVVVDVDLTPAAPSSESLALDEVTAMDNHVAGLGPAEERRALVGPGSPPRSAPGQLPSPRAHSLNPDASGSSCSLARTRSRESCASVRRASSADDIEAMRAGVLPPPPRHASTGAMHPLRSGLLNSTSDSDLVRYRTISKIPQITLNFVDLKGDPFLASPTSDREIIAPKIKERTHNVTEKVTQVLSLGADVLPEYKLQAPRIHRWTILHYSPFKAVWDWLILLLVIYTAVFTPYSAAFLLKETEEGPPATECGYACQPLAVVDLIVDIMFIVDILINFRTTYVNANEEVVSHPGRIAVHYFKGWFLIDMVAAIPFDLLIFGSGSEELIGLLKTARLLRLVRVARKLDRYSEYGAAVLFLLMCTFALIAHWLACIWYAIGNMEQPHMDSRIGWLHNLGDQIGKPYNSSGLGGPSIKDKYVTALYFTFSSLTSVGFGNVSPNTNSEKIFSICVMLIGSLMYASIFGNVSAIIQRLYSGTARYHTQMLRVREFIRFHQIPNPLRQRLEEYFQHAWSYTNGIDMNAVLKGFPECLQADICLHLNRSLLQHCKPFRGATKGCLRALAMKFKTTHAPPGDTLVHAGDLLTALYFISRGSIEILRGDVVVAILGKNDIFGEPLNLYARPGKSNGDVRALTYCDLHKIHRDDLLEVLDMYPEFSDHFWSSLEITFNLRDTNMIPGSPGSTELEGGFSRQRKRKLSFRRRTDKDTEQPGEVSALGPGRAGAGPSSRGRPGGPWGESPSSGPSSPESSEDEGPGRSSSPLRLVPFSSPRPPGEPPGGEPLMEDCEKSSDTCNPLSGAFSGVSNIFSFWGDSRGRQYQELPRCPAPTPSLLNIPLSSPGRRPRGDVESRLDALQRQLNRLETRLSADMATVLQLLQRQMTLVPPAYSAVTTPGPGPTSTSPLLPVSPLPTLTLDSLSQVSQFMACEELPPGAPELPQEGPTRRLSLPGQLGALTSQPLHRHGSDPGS
# KCNK9 block – inhibitors of human KCNK9 two-pore domain potassium channel; Q9NPC2; B-score at 10 µM; AID 488922; hit rate 1.2% among 310,000; HEK293 KCNK9, FluxOR thallium flux fluorescence; active compounds read low;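 active means ratio B-score over 3 SD below the library mean, with starting fluorescence within 5 SD of its mean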;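 further: negative B-score means less thallium flux so channel inhibition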
# KCNQ1 block – human KCNQ1 channel inhibition; CHO-K1 KCNQ1, FluxOR thallium flux fluorescence; active compounds read high; B-score at 10 µM; P51787; hit rate 1.3% among 310,000; AID 2642;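 active means compounds whose thallium flux B-score, printed positive for inhibition, exceeds three library SD while starting fluorescence stays within three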;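 further: channel opened by potassium depolarization with thallium stimulus after 20 min compound exposure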
# Cl transport mod – modulates chloride dependent transport by human KCC2; Q9H2X9; KCC2 cells, thallium flux FluoZin-2 fluorescence; B-score of Tl+ flux slope (higher = more flux/activation; lower = inhibition) at 10 µM; hit rate 2.2% among 190,000; AID 1456;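 active means thallium flux slope and its plate-corrected score both differing from the plate sample mean at a set confidence after two filtering rounds, in either direction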;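 further: slope of fluorescence scaled to starting intensity during 10 to 20 s after thallium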
# KCNQ1 act – human KCNQ1 channel potentiation or activation; CHO-K1 KCNQ1, thallium flux FluxOR fluorescence; active compounds read high; P51787; hit rate 0.35% among 310,000; B-score at 10 µM;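 active means fluorescence ratio B-score, a plate-corrected score, at least three library SD, with initial intensity B-score within 5 SD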
#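 Assay system: CHO-K1 cells stably expressing KCNQ1; Medium: assay buffer with matched DMSO; Also added: K+/Tl+ depolarizing stimulus; Dosing: single dose; Timing: dye 90 min, compound 20 min, room temperature; Measured by: kinetic FluxOR thallium fluorescence, 10-s 1-Hz baseline, 110-s post-stimulus read; Read-out: peak-minus-minimum fluorescence over initial fluorescence, negative-control normalized, B-scored.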
# KCNK3 block – human KCNK3 channel inhibition, primary screen | B-score at 10 µM | AID 602410 | CHO-KCNK3 thallium flux, FluxOR fluorescence; active compounds read low | O14649 | hit rate 0.84% among 340,000;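 active means B-score under library mean minus 4 SD, starting fluorescence ratio at most library mean plus 5 SD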;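 further: more negative B-score means stronger inhibition of thallium flux through KCNK3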
# KCNK9 inh conf – confirmation of human KCNK9 potassium channel inhibitors; shares compounds with KCNK9 block; HEK293 KCNK9 cells, FluxOR thallium flux fluorescence; inhibition, % at 10 µM; hit rate 43% among 4,900; AID 492992;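 active means thallium signal inhibited by more than 5 SD of the compound-free buffer control wells, on both duplicate plates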;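 further: 0% = assay buffer control wells without compound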
# Kir2-1 spec – mouse Kir2.1 off-target activity of KCNK9 modulators | Kir2.1 cells, FluxOR thallium flux fluorescence | AID 492993 | shares compounds with KCNK9 block | hit rate 4% among 4,900 | inhibition, % at 10 µM;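 active means thallium signal drop more than 5 SD beyond the mean of the no-compound control wells, seen in both duplicate plates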;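 further: signal is fluorescence rise after thallium addition divided by baseline fluorescence; plate controls were assay buffer only for no effect and full block by chlorpromazine control for full effect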
# HEK293 Tl ctr – second counter-screen for KCNK9 modulators: effect in non-induced cells; hit rate 40% among 4,900; shares compounds with KCNK9 block; inhibition, % at 10 µM; non-induced KCNK9-HEK293, FluxOR thallium flux;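 active means thallium signal drop beyond 5 SD of the untreated control mean, on both duplicate plates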;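 further: plate controls were buffer only IC0 wells for no effect and SID17386958 at its maximal inhibitory level for full effect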
# Starred values were filed as active, the others as inactive; i = inactive; · = not tested or not shown. A selection: hits, their analogues and other compounds. The true share with any hit is near 4.1%.
SMILES,hERG rescue,KCNK9 block,KCNQ1 block,Cl transport mod,KCNQ1 act,KCNK3 block,KCNK9 inh conf,Kir2-1 spec,HEK293 Tl ctr
COc1ccc(C)cc1NC(=O)CSc1nc2ccccc2nc1N1CCCC1,-12.2,i,i,·,i,i,·,·,·
Cc1cccc(NS(=O)(=O)c2cccc(C(=O)NCC(c3ccc(F)cc3)N3CCOCC3)c2)c1 (stereo not drawn),·,·,·,·,·,i,·,·,·
COc1ccc2c(c1)c(C(=O)N/N=C/c1cn(C)c3ccccc13)c(C)n2C,-17.2,-9.43*,i,-0.258,i,i,i,i,i
COc1ccccc1NC(=O)c1ccc(-c2ccc(Br)cc2)o1,-2.5,-10.7*,i,·,i,i,33.0%*,i,30.5%*
O=C(COC(=O)CCC(=O)c1ccc(F)cc1)NCc1ccccc1Cl,·,·,·,·,·,i,·,·,·
O=C(Nc1ccccc1Cl)c1cc2ccccc2o/c1=N\O,-10.5,i,i,·,i,i,·,·,·
Cc1ccccc1CNC(=O)c1ccccc1SCC(=O)NCc1ccco1,·,·,·,·,·,i,·,·,·
CCOC(=O)C1=C(C)N=c2s/c(=C\c3ccc(OCC(=O)O)cc3)c(=O)n2C1c1ccccc1 (stereo not drawn),-10.9,i,i,·,i,i,i,i,i
Cc1ccc(S(=O)(=O)N2C(=O)/C(=C3\SC(=S)NC3=O)c3ccccc32)cc1,2.9,i,i,0.319,i,·,·,·,·
COc1cc(OC)cc(C(=O)N[C@H](C(=O)OCC(=O)Nc2ccc3c(c2)OCO3)C(C)C)c1,·,·,·,·,·,i,·,·,·
O=[N+]([O-])c1cc(Cl)ccc1N1CCN(c2ccccc2O)CC1,-18.9,-8.48*,i,-0.994,i,i,i,i,25.0%*
CCC(C(=O)Nc1nc(C)c(C(=O)OC)s1)c1ccccc1 (stereo not drawn),-13.2,-9.38*,i,0.615,i,i,30.0%*,i,26.0%*
S=C(c1ccccc1)N1CCN(c2ccccc2)CC1,·,·,·,·,·,i,·,·,·
O=C(c1ccccc1Cl)N1N=C(c2ccc(Br)cc2)CC1c1nc2ccccc2[nH]1 (stereo not drawn),-7.2,-8.94*,i,1.43,i,i,35.5%*,i,29.5%*
O=S(=O)(c1ccc(OC(F)(F)F)cc1)N1CCCC(c2ccccc2)C1 (stereo not drawn),-3.5,-11.1*,i,·,i,i,i,i,i
Cc1ccc(C)c(C(=O)OCC(=O)N(C)c2ccccc2)c1,-6.0,i,i,·,i,i,i,i,i
Nc1nonc1-n1nnc(C(=O)N/N=C/c2cc(Cl)ccc2O)c1CN1CCCCCC1,-12.6,i,i,·,i,i,·,·,·
COc1ccc(C(OC(=O)c2ccco2)C(=O)NC(C)(C)C)cc1OC (stereo not drawn),·,·,·,·,·,i,·,·,·
O=C(/C=C/NNC(=O)c1cccc(Br)c1)c1cccc(Br)c1,-15.3,-9.02*,i,·,i,-8.97*,38.0%*,i,34.5%*
CC(Sc1nnc(-c2ccco2)o1)C(=O)NCCC1=CCCCC1 (stereo not drawn),-4.1,i,i,-1.29,i,i,·,·,·
CCSc1nnc(SCC(=O)Nc2cc(C)on2)s1,·,·,·,·,·,i,·,·,·
N#Cc1cc(-c2ccccc2)cnc1Sc1ccc(Cl)cc1,-14.5,i,i,-0.596,i,i,i,i,i
CN(CCCCOc1ccc(F)cc1)Cc1ccccc1,-2.6,i,i,·,i,i,·,·,·
Cc1cc(/C=N/NC(=O)c2c(Br)cnn2C)c(C)n1-c1cccc(Br)c1,-4.8,-11.6*,i,-0.914,i,i,54.5%*,i,29.0%*
CS(=O)(=O)N1N=C(c2ccco2)CC1c1ccccc1 (stereo not drawn),0.2,i,i,0.251,i,i,·,·,·
SMILES,hERG rescue,KCNK9 block,KCNQ1 block,Cl transport mod,KCNQ1 act,KCNK3 block,KCNK9 inh conf,Kir2-1 spec,HEK293 Tl ctr
O=C(Nc1nc(-c2cc(Cl)sc2Cl)cs1)c1cccs1,-12.7,-8.95*,i,2.1,i,-11.7*,50.5%*,i,i
CCn1cc(Br)c(C(=O)Nc2ccc(Cl)c(Cl)c2)n1,-1.9,i,i,0.519,i,i,·,·,·
O=C1c2ccccc2/C(=C\C#Cc2ccccn2)N1c1ccccc1,·,·,·,·,·,i,·,·,·
CCOc1ccc(N2C(=O)C3CCCN3C2=O)cc1 (stereo not drawn),-1.5,i,i,·,i,i,·,·,·
CC1(c2ccccc2)CC(C)(C)N2C(=O)C(=O)c3cccc1c32 (stereo not drawn),-16.9,i,i,-0.615,i,i,i,i,i
Cc1ccc(C)c(OCC(=O)N(Cc2nnc(-c3ccccc3Cl)o2)C2CC2)c1,-16.8,i,i,·,i,i,i,i,i
CCC(C)N(C(=O)Cn1nnc2ccccc21)C(C(=O)Nc1ccc(F)cc1)c1cccc(OC)c1 (stereo not drawn),-4.4,-9.21*,i,-1.01,i,i,35.5%*,i,i
Fc1cccc(Cl)c1Cc1noc(/C=C/c2ccccc2)n1,0.7,i,i,·,i,i,i,i,i
Cc1nn(-c2ccccc2)c(N)c1-c1ccccc1,-5.0,i,i,-0.338,i,i,·,·,·
COCCN(CC(=O)Nc1cccc(C)c1C)C(=O)c1ccc(-n2cccn2)cc1,·,·,·,·,·,i,·,·,·
COc1cccc(CN2CCN(C(=O)c3cc(-c4ccccn4)nc4ccc(Cl)cc34)CC2)c1,-30.3,i,i,0.454,i,i,i,i,i
COc1ccc(-c2noc(CN(C)CCC3CCCCO3)n2)cc1 (stereo not drawn),-5.3,i,i,0.391,i,i,i,i,i
NC(=O)NC(=O)CN1C(=O)NC2(CCOc3ccccc32)C1=O (stereo not drawn),-4.4,i,i,·,i,i,·,·,·
CC(=O)Nc1ccc(S(=O)(=O)N2CCC(C(=O)NCCC(=O)NCc3ccccc3)CC2)cc1,-2.3,i,i,·,i,i,·,·,·
COC(=O)c1cc2c(ccn2-c2ccc(F)cc2)n1CC(=O)C(C)(C)C,-16.3,i,i,0.402,i,i,·,·,·
COc1cccc(-c2c(C(=O)N/N=C(\C)COc3ccccc3)nnn2-c2nonc2N)c1,-7.8,i,i,·,i,i,·,·,·

# Compound activity as filed in PubChem BioAssay.
